Assay results: ChEMBL document CHEMBL2021801, “Thienopyridine ureas as dual inhibitors of the VEGF and Aurora kinase families” (Bioorg Med Chem Lett, 2012)

How the values were obtained:
[1] = Volume of distribution at steady state in dog; assay type: ADME, organism-based, Canis lupus familiaris; conditions: in vivo, read-out: Vdss
[2] = Half life in CD1 (ICR) mouse at 3 mg/kg, iv; assay type: ADME, organism-based; set-up: dose 3 mg/kg, route intravenous; conditions: in vivo
[3] = Half life in rat; assay type: ADME, organism-based; conditions: in vivo
Cytochrome P450 3A4 [4] = target: T1, Cytochrome P450 3A4 (Homo sapiens, UniProt P08684); assay: Inhibition of CYP3A4; assay type: ADME
[5] = Volume of distribution at steady state in rat; assay type: ADME, organism-based; conditions: in vivo, read-out: Vdss
[6] = Oral bioavailability in CD1 (ICR) mouse at 10 mg/kg; assay type: ADME, organism-based; conditions: in vivo
[7] = AUC in CD1 (ICR) mouse at 10 mg/kg, po; assay type: ADME, organism-based; set-up: dose 10 mg/kg, route oral; conditions: plasma
Aurora kinase B = Aurora kinase B (Homo sapiens, UniProt Q96GD4); conditions: NCI-H1229
[8] = Volume of distribution in CD1 (ICR) mouse at 3 mg/kg, iv; assay type: ADME, organism-based; set-up: dose 3 mg/kg, route intravenous; conditions: in vivo
[9] = Half life in dog; assay type: ADME, organism-based, Canis lupus familiaris; conditions: in vivo
Canis familiaris [10] = species on record: Canis familiaris; assay: Cardiotoxicity in dog assessed as QT prolongation time at 32.1 uM plasma concentration; assay type: toxicity, organism-based, Canis lupus familiaris
Cytochrome P450 3A4 [11] = target: T1, Cytochrome P450 3A4; assay: Inhibition of CYP3A4 up to 10 uM; assay type: ADME
[12] = Protein binding in dog; assay type: ADME, organism-based, Canis lupus familiaris; conditions: plasma, read-out: PB
[13] = Clearance in CD1 (ICR) mouse at 3 mg/kg, iv; assay type: ADME, organism-based; set-up: dose 3 mg/kg, route intravenous; conditions: in vivo
[14] = Plasma clearance in mouse; assay type: ADME, organism-based
[15] = Aqueous solubility of the compound; assay type: physicochemical; conditions: buffer
In short: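 Aqueous solubility was measured across the physiological pH range.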

[16] = Volume of distribution at steady state in mouse; assay type: ADME, organism-based; conditions: in vivo, read-out: Vdss
[17] = Protein binding in rat; assay type: ADME, organism-based; conditions: plasma, read-out: PB
[18] = Plasma clearance in dog; assay type: ADME, organism-based, Canis lupus familiaris
Mus musculus = assay: In vivo inhibition of KDR in po dosed mouse assessed as estradiol-induced uterine edema; assay type: functional
[19] = Protein binding in mouse; assay type: ADME, organism-based; conditions: plasma, read-out: PB
[20] = Half life in mouse; assay type: ADME, organism-based; conditions: in vivo
[21] = Lipophilicity, log D of the compound at pH 7; assay type: physicochemical; conditions: buffer
[22] = target: Voltage-gated inwardly rectifying potassium channel KCNH2 (Homo sapiens, UniProt Q12809); assay: Inhibition of human Erg by patch clamp assay in absence of plasma protein
Canis familiaris [23] = species on record: Canis familiaris; assay: Cardiotoxicity in dog assessed as QT prolongation time at 117 uM plasma concentration; assay type: toxicity, organism-based, Canis lupus familiaris
[24] = Plasma clearance in rat; assay type: ADME, organism-based

T1 sequence (P08684 whole entry): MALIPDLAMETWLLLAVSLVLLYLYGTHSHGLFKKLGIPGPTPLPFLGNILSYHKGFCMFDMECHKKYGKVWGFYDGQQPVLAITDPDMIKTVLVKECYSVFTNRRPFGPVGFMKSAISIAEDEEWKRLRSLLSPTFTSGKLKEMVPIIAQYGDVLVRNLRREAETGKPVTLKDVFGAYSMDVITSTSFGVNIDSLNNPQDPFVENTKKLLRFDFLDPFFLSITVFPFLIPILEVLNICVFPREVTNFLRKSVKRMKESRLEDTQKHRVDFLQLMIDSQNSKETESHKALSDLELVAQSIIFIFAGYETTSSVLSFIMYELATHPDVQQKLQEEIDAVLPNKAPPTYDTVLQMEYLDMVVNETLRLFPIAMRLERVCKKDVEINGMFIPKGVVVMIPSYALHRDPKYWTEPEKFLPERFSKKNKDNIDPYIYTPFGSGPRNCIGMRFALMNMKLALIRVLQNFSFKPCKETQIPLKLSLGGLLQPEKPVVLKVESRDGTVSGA
Sequence of Aurora kinase B (Q96GD4 whole entry): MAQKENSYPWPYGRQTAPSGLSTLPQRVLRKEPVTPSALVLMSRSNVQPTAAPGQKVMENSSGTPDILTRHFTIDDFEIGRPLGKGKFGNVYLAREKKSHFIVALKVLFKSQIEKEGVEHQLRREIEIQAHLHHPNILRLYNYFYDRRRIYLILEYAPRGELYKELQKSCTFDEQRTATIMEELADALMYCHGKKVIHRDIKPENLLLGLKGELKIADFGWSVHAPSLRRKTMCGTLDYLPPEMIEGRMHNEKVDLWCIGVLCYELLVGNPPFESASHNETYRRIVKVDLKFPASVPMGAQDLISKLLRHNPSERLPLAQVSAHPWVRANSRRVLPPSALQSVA
Sequence of Voltage-gated inwardly rectifying potassium channel KCNH2 (Q12809 whole entry): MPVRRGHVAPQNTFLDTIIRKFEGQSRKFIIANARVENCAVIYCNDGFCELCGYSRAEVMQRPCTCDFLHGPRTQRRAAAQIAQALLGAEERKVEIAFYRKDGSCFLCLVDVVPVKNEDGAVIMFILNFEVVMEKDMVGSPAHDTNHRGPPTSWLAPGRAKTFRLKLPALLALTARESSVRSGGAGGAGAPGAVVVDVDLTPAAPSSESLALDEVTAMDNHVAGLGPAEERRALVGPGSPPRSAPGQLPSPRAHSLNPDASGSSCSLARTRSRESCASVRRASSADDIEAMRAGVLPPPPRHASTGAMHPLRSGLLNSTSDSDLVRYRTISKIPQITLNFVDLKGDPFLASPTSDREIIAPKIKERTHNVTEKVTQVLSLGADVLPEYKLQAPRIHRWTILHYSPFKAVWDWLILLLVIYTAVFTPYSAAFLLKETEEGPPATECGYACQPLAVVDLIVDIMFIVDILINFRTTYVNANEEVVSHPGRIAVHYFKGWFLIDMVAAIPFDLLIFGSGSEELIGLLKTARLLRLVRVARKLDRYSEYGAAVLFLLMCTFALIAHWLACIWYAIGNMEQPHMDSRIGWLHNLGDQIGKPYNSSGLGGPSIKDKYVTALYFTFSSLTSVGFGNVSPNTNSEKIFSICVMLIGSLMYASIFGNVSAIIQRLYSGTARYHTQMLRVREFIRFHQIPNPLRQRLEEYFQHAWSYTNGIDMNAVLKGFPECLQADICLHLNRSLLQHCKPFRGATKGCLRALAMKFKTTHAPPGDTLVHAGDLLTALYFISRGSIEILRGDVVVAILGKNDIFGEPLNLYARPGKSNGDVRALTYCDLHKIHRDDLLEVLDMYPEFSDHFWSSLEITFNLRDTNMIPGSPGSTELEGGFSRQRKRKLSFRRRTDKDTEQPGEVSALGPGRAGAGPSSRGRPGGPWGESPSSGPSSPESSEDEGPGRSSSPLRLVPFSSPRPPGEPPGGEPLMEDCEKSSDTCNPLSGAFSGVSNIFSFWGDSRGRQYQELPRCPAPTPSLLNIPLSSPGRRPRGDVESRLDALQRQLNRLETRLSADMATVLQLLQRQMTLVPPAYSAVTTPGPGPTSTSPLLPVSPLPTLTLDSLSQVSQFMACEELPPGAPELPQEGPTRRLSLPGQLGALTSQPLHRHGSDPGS

For `Nc1ncc(-c2cnn(CCO)c2)c2scc(-c3ccc(NC(=O)Nc4cccc(F)c4)cc3)c12` [ILORASERTIB], the Vd [1] was 0.4 L/kg, the half-life [2] was 4.7 h and the half-life [3] was 4 h. The IC50 (Cytochrome P450 3A4 [4]) was over 30 µM, the Vd [5] was 0.4 L/kg and the bioavailability [6] was 47%. It also gave an AUC [7] of 18600 ng·h/mL, an EC15 (Aurora kinase B) of 0.012 µM and a Vd [8] of 1.7 L/kg. The half-life [9] was 4 h, the Time (Canis familiaris [10]) was 11 ms and the “inhibition (INH)” value (Cytochrome P450 3A4 [11]) was under 20%. The fraction unbound [12] was under 0.01, the clearance [13] was 5 mL/min/kg and the clearance [14] was under 5 mL/min/kg. For the same compound, the solubility [15] was under 78 µM, the Vd [16] was 0.4 L/kg and the fraction unbound [17] was under 0.01. It also gave a clearance [18] of under 5 mL/min/kg, an ED50 (Mus musculus) of 3.2 mg/kg and a fraction unbound [19] of under 0.01. The half-life [20] was 4 h, the logD [21] was 4.5 and the IC50 [22] was 1 µM. For the same compound, the Time (Canis familiaris [23]) was 25 ms and the clearance [24] was under 5 mL/min/kg.
